Results taken from ChEMBL document CHEMBL3232989, “First identification of boronic species as novel potential inhibitors of the Staphylococcus aureus NorA efflux pump” (J Med Chem, 2014).

Key:
Staphylococcus aureus [1] = test: Toxicity in Staphylococcus aureus ATCC 25923 at 100 ug/ml after 24 hrs by microdilution method; type: organism-based
How it was run: (§1)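 Single-point screen at 100 μg/mL of compound alone in MH broth microdilution, 10^6 CFU/mL, 24 h at 37 °C. Growth is read at 620 nm and visually, giving percent growth inhibition. Compounds inhibiting more than 90% then go to MIC determination. Duplicates.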

Staphylococcus aureus [2] = test: Toxicity in Staphylococcus aureus ATCC 25923 after 24 hrs by microdilution method; type: organism-based
How it was run: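 Mueller–Hinton broth microdilution; inoculum from frozen culture grown 18 h at 37 °C, 10^6 CFU/mL per well. Compounds (10 mg/mL DMSO stock) in 2-fold serial dilutions, highest 128 mg/L, first screened at 100 μg/mL. MIC = complete growth inhibition after 24 h at 37 °C, read at 620 nm and visually; duplicate; ampicillin control.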

Staphylococcus aureus [3] = test: Toxicity in fluoroquinolone-resistant Staphylococcus aureus 1199B expressing NorA at 100 ug/ml after 24 hrs by microdilution method; type: organism-based; how it was run: as §1
[4] = target: T1, Quinolone resistance protein NorA (Staphylococcus aureus) (UniProt P0A0J7); test: Inhibition of NorA in fluoroquinolone-resistant Staphylococcus aureus 1199B assessed as potentiation of 4 ug/ml of ciprofloxacin MIC at 100 ug/ml after 24 hrs by microdilution method
T1 sequence (whole entry): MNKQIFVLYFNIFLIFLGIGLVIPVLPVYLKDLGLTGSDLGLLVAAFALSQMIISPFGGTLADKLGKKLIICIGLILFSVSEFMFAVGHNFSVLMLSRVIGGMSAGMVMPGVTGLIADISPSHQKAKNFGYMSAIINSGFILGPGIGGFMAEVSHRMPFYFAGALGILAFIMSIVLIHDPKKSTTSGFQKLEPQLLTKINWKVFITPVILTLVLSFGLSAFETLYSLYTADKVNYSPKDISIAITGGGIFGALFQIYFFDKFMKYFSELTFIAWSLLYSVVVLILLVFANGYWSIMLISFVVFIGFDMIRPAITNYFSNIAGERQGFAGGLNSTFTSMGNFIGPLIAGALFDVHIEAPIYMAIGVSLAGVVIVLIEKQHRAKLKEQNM
How it was run: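 Combination with ciprofloxacin 4 μg/mL (MIC/4) against SA-1199B in MH broth microdilution, 10^6 CFU/mL, 24 h at 37 °C, read at 620 nm and visually. Compounds are first screened at 100 μg/mL; actives are 2-fold serially diluted. MMC4 is the lowest inhibitor concentration giving antibacterial activity with subinhibitory ciprofloxacin. Duplicates.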

Row | Compound | growth inhibition (GI) (Staphylococcus aureus [1]) [%] | MIC (Staphylococcus aureus [2]) | growth inhibition (GI) (Staphylococcus aureus [3]) [%] | Activity [4] [µg/mL]
1 | OB(O)c1cncc(Oc2cncc(Cl)c2)c1 | < 90 | >= 64 ug ml-1 | < 90 | 16
2 | CC(C)(O)C(C)(C)OB(OC(C)(C)C(C)(C)O)c1cccnc1C#N | < 90 | >= 64 ug ml-1 | < 90 | > 128
3 | N#Cc1cnccc1B(O)O | < 90 | >= 64 ug ml-1 | < 90 | > 128
4 | CC(C)(O)C(C)(C)OB(OC(C)(C)C(C)(C)O)c1ccncc1F | < 90 | >= 64 ug ml-1 | < 90 | > 128
5 | CC(C)(O)C(C)(C)OB(OC(C)(C)C(C)(C)O)c1cc(Cl)ncc1Cl | < 90 | >= 64 ug ml-1 | < 90 | 32
6 | CC(C)(O)C(C)(C)OB(OC(C)(C)C(C)(C)O)c1ccc(Cl)nc1 | < 90 | >= 64 ug ml-1 | < 90 | 128
7 | CC(C)(C)OC(=O)Nc1ncc(B2OC(C)(C)C(C)(C)O2)s1 | < 90 | >= 64 ug ml-1 | < 90 | > 128
8 | CC(C)(O)C(C)(C)OB(OC(C)(C)C(C)(C)O)c1cc(Br)cnc1Cl | < 90 | >= 64 ug ml-1 | < 90 | 128
9 | CCOC(=O)Nc1ncc(B2OC(C)(C)C(C)(C)O2)s1 | < 90 | >= 64 ug ml-1 | < 90 | > 128
10 | OB(O)c1cc(Cl)ncc1Cl | < 90 | >= 64 ug ml-1 | < 90 | 64
11 | CSc1ncccc1B(OC(C)(C)C(C)(C)O)OC(C)(C)C(C)(C)O | < 90 | >= 64 ug ml-1 | < 90 | > 128
12 | CC(C)(O)C(C)(C)OB(OC(C)(C)C(C)(C)O)c1ccncc1 | < 90 | >= 64 ug ml-1 | < 90 | > 128
13 | OB(O)c1ccnc(F)c1Cl | < 90 | >= 64 ug ml-1 | < 90 | 16
14 | OB(O)c1cccnc1 | < 90 | >= 64 ug ml-1 | < 90 | 32
15 | CCc1ccc(B(OC(C)(C)C(C)(C)O)OC(C)(C)C(C)(C)O)cc1 | < 90 | >= 64 ug ml-1 | < 90 | 32
16 | N#Cc1c(B(O)O)ccnc1Cl | < 90 | >= 64 ug ml-1 | < 90 | > 128
17 | OB(O)c1ccnc(Cl)c1Cl | < 90 | >= 64 ug ml-1 | < 90 | 32
18 | OB(O)c1ccccc1-c1ccccc1 | < 90 | >= 64 ug ml-1 | < 90 | > 128
19 | N#Cc1ncccc1B(O)O | < 90 | >= 64 ug ml-1 | < 90 | > 128
20 | CC(C)(O)C(C)(C)OB(OC(C)(C)C(C)(C)O)c1cccnc1F | < 90 | >= 64 ug ml-1 | < 90 | > 128
21 | CCOC(=O)c1ccccc1B(O)O | < 90 | >= 64 ug ml-1 | < 90 | > 128
22 | CC(C)(O)C(C)(C)OB(OC(C)(C)C(C)(C)O)c1ccncc1Br | < 90 | >= 64 ug ml-1 | < 90 | > 128
23 | CC1(C)OB(c2ccc3c(cnn3COCC[Si](C)(C)C)c2)OC1(C)C | < 90 | >= 64 ug ml-1 | < 90 | 16
24 | O[B-](O)(O)c1cccnc1.[Na+] | < 90 | >= 64 ug ml-1 | < 90 | 128

Row | Compound | growth inhibition (GI) (Staphylococcus aureus [1]) [%] | MIC (Staphylococcus aureus [2]) | growth inhibition (GI) (Staphylococcus aureus [3]) [%] | Activity [4] [µg/mL]
25 | O=C(O)c1ccc(B(O)O)cc1 | < 90 | >= 64 ug ml-1 | < 90 | > 128
26 | CCOc1ncccc1B(O)O | < 90 | >= 64 ug ml-1 | < 90 | > 128
27 | Cc1cc(B(O)O)c(C)s1 | < 90 | >= 64 ug ml-1 | < 90 | 16
28 | COc1cccc(B(O)O)c1OC | < 90 | >= 64 ug ml-1 | < 90 | > 128
29 | OB(O)c1cccnc1Br | < 90 | >= 64 ug ml-1 | < 90 | > 128
30 | Cc1cc(B(O)O)cnc1Br | < 90 | >= 64 ug ml-1 | < 90 | 32
31 | CC(C)(C)OC(=O)n1ncc2cc(B3OC(C)(C)C(C)(C)O3)ccc21 | < 90 | >= 64 ug ml-1 | < 90 | > 128
32 | Cc1cc(B(OC(C)(C)C(C)(C)O)OC(C)(C)C(C)(C)O)cnc1Cl | < 90 | >= 64 ug ml-1 | < 90 | 32
33 | Cc1cc(B(OC(C)(C)C(C)(C)O)OC(C)(C)C(C)(C)O)ccn1 | < 90 | >= 64 ug ml-1 | < 90 | > 128
34 | F[B-](F)(F)c1cccnc1.[K+] | < 90 | >= 64 ug ml-1 | < 90 | > 128
35 | CC(C)Nc1ccc(B(O)O)cc1 | < 90 | >= 64 ug ml-1 | < 90 | 64
36 | OB(O)c1ccc(F)nc1 | < 90 | >= 64 ug ml-1 | < 90 | 32
37 | OB(O)c1ccc(Oc2cccnc2)nc1 | < 90 | >= 64 ug ml-1 | < 90 | > 128
38 | CC(C)(O)C(C)(C)OB(OC(C)(C)C(C)(C)O)c1ccncc1Cl | < 90 | >= 64 ug ml-1 | < 90 | > 128
39 | CC(C)(O)C(C)(C)OB(OC(C)(C)C(C)(C)O)c1ccnc(Cl)c1 | < 90 | >= 64 ug ml-1 | < 90 | 128
40 | CC1(C)OB(c2cnc(-c3ccccc3)n2C(=O)c2ccccc2)OC1(C)C | < 90 | >= 64 ug ml-1 | < 90 | 32
41 | OB(O)c1cc(Br)cnc1Cl | < 90 | >= 64 ug ml-1 | < 90 | 32
42 | COc1ncccc1B(OC(C)(C)C(C)(C)O)OC(C)(C)C(C)(C)O | < 90 | >= 64 ug ml-1 | < 90 | > 128
43 | CC(=O)n1nc(C)c2cc(B3OC(C)(C)C(C)(C)O3)ccc21 | < 90 | >= 64 ug ml-1 | < 90 | 128
44 | CSc1ccc(B(OC(C)(C)C(C)(C)O)OC(C)(C)C(C)(C)O)cn1 | < 90 | >= 64 ug ml-1 | < 90 | > 128
45 | CSc1ncccc1B(O)O | < 90 | >= 64 ug ml-1 | < 90 | > 128
46 | CC(C)(O)C(C)(C)OB(OC(C)(C)C(C)(C)O)c1ccc(F)nc1 | < 90 | >= 64 ug ml-1 | < 90 | 128
47 | COC(=O)[C@H]1[C@H]2C[C@@H]3c4[nH]c5cc(OC)ccc5c4CCN3C[C@H]2C[C@@H](OC(=O)c2cc(OC)c(OC)c(OC)c2)[C@@H]1OC [RESERPINE] |  | >= 64 ug ml-1 |  | 4
